pIC50: −log10 of the molar value. Active and inactive are the calls of the source. The rule behind the calls is not given here.
How the values were obtained:
Homo sapiens = species: Homo sapiens; assay: Inhibition of TNFalpha-induced NFkappaB activation (unknown origin) expressed in mouse 3T3L1 cells at 10 ng/µl by luciferase reporter gene assay
[1] = biological target: T1, Prostaglandin E synthase (Mus musculus) (UniProt Q9JM51); assay: Inhibition of mPGES1 in mouse 3T3L1 cells assessed as reduction in PGE2 production at 1 to 10 ng/ml after 1 hr by ELISA; type: cell-based
T1 sequence (whole entry): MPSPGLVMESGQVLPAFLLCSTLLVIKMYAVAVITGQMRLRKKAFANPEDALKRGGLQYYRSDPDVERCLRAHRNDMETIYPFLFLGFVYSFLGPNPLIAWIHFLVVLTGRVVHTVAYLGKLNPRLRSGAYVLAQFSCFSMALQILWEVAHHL
Outline: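 3T3 cells were treated with compound at 1 and 10 ng/ml. Culture media were collected and secreted PGE2 was measured by ELISA.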

3T3-L1 = assay: Cytotoxicity against mouse 3T3L1 cells assessed as reduction in cell viability at 10 ng/ml after 6 hrs by alamar blue assay; type: cell-based; settings: 3t3-l1, 6 h
[2] = biological target: T1, Prostaglandin E synthase (Mus musculus); assay: (§1) Inhibition of mPGES1 in mouse 3T3L1 cells assessed as reduction in PGE2 production after 1 hr by ELISA; type: cell-based
Outline: (§2)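 3T3 cells were treated at four doses and secreted PGE2 was measured by ELISA. IC50 was obtained by four-parameter logistic fit.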

Prostaglandin E synthase = biological target: T2, Prostaglandin E synthase (Mus musculus, UniProt Q9JM51); assay: as §1; type: cell-based
T2 sequence (Q9JM51 whole entry): T1 sequence (whole entry)
Outline: as §2

[3] = biological target: T1, Prostaglandin E synthase (Mus musculus); assay: Inhibition of mPGES1 in mouse 3T3L1 cells assessed as reduction in PGE2 production at 10 ng/ml after 1 hr by ELISA relative to control; values are per cent of control

Structure (SMILES)	inhibition [2]	pIC50 (Prostaglandin E synthase)	inhibition (Homo sapiens)	Activity (3T3-L1)	other results
COc1ccc(C/C=C/CCCCc2ccccc2O)cc1OC	–	–	inactive	–	–
COc1ccc(CCCCCCCc2ccccc2O)cc1	–	–	–	–	inhibition [1]: inactive
COc1ccc(C/C=C/Cc2ccc(OC)cc2)cc1	Dose-dependent effect	4.92	–	Non-Toxic	–
COc1ccc(C/C=C/CCCCc2ccccc2O)cc1	–	–	inactive	–	inhibition [1]: Active
COc1cc(/C=C/C(=O)CC(=O)/C=C/c2ccc(O)c(OC)c2)ccc1O	–	–	Active	–	–
COc1ccc(CCCCc2ccc(OC)cc2)cc1	Dose-dependent effect	–	inactive	–	–
COc1ccc(CCCCCCCc2ccc(O)cc2)cc1	–	–	inactive	–	–
COc1ccc(C/C=C/CCCCc2ccc(O)cc2)cc1	–	–	–	–	inhibition [1]: inactive

Further lines, with some results ahead:

inhibition [2]	pIC50 (Prostaglandin E synthase)	Structure (SMILES)	inhibition (Homo sapiens)	Activity (3T3-L1)	other results
Dose-dependent effect	4.54	COc1ccc(CCCCCCCc2ccc(O)cc2)cc1OC	–	Non-Toxic	residual activity [3]: 33%
Dose-dependent effect	4.77	COc1ccc(CCCCCCCc2ccccc2O)cc1OC	inactive	Non-Toxic	–
Dose-dependent effect	5.77	COc1ccc(C/C=C/CCCCc2ccc(O)cc2)cc1OC	–	Non-Toxic	–
